Data taken from PMC11377854 (Nature methods, 2024).
Like-named read-outs stand apart in the source and are kept apart here.

What was measured:
[1] = test system: r5-HT1.0; assay: Dose-response of sensor fluorescence change; format: cell-based, HEK293T cells; settings: n = 3
[2] = test system: g5-HT3.0; assay: Dose-response of sensor fluorescence change; format: cell-based, HEK293T cells; settings: n = 3
[3] = test system: g5-HT2h; settings: read-out: EC50 values
[4] = test system: g5-HT2m; settings: read-out: EC50 values
[5] = test system: g5-HT3.0; assay: Dose-response of sensor fluorescence change; format: cell-based, cultured rat cortical neurons; settings: read-out: EC50 values
[6] = test system: r5-HT1.0; assay: Dose-response of sensor fluorescence change; format: cell-based, cultured rat cortical neurons; settings: read-out: EC50 values
[7] = test system: 5-HT release in mouse dorsal cortex; assay: Mesoscopic imaging of optogenetically evoked cortical 5-HT release; format: in vivo, mice; settings: fluoxetine 20 mg/kg i.p., GBR 12909 10 mg/kg i.p.
How it was run: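 In Sert-Cre mice, 300 nl AAV9-EF1a-DIO-ChrimsonR was injected into the DRN (AP −6.1, ML 0, depth 3 mm, 32° AP angle), with an optical fiber 0.2 mm above the site. Mice recovered ≥7 d and were habituated head-fixed over >3 d.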

[8] = test system: g5-HT3.0; assay: Pharmacological specificity of g5-HT3.0 in HEK293T cells; format: cell-based; settings: compounds 10 μM except RS 100 μM
[9] = test system: r5-HT1.0; assay: Pharmacological specificity of r5-HT1.0 in HEK293T cells; format: cell-based; settings: compounds 10 μM except RS 100 μM
[10] = test system: β-arrestin pathway; assay: Tango assay; format: cell-based; settings: HTLA cells, 5-HT 0.01 nM to 100 μM
[11] = test system: GPCR-mediated Gs pathway; assay: Luciferase complementation assay; format: cell-based; settings: HEK293T cells, 5-HT 0.01 nM to 1 mM

NCCc1c[nH]c2ccc(O)cc12 [5-HT, serotonin (5-hydroxytryptamine)]
EC50 [1]: ~0.79 µM
EC50 [2]: ~0.15 µM
EC50 [3]: 0.07 µM
EC50 [4]: 2.4 µM
EC50 [5]: 0.08 µM
EC50 [6]: 0.6 µM

Fc1ccc(C(OCCN2CCN(CCCc3ccccc3)CC2)c2ccc(F)cc2)cc1 [GBR 12909]
baseline 5-HT levels (g5-HT3.0 signal) [7]: no effect

COc1cc(N)c(Cl)cc1C(=O)OCCCN1CCCCC1 [RS 23597-190]
block of 5-HT induced response of g5-HT3.0 [8]: blocked
block of 5-HT induced response of r5-HT1.0 [9]: blocked

CNCCC(Oc1ccc(C(F)(F)F)cc1)c1ccccc1 (stereo not drawn) [fluoxetine]
baseline 5-HT levels (g5-HT3.0 signal) [7]: gradual increase

wild-type 5-HTR4: wild-type 5-HTR4 receptor
downstream coupling, β-arrestin pathway [10]: high basal activity and robust, dose-dependent coupling
downstream coupling, Gs pathway [11]: high basal activity and robust, dose-dependent coupling
